Converted amounts (≈) assume the structure as drawn.
What was measured:
Assay type in all cases: functional
Escherichia coli = assay: Antimicrobial activity against Escherichia coli after 24 hrs […]
In short: (§1)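 Broth microdilution MIC. Bacteria were grown in Luria broth (1% tryptone, 0.5% yeast extract, 0.5% NaCl, pH 7.2) at 37 °C for 24 h. Mid-log cultures were read at OD540 and diluted to OD 0.004 (5 × 10⁵ CFU/mL) before inoculation. Compounds in DMSO were given as eleven twofold serial dilutions, and plates were incubated at 37 °C for 24 h. MIC was the lowest concentration with no visible growth by turbidity. Cefixime, amoxicillin and vancomycin were the positive controls.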

Pseudomonas aeruginosa = assay: Antimicrobial activity against Pseudomonas aeruginosa after 24 hrs […]; in short: as §1
Klebsiella aerogenes = assay: Antimicrobial activity against Enterobacter aerogenes after 24 hrs […]; in short: as §1
Staphylococcus aureus = assay: Antimicrobial activity against Staphylococcus aureus after 24 hrs […]; in short: as §1
Enterococcus faecalis = assay: Antimicrobial activity against Enterococcus faecalis after 24 hrs […]; in short: as §1
Priestia megaterium = assay: Antimicrobial activity against Bacillus megaterium after 24 hrs […]; in short: as §1

| Compound | MIC (Escherichia coli) | MIC (Pseudomonas aeruginosa) | MIC (Klebsiella aerogenes) | MIC (Staphylococcus aureus) | MIC (Enterococcus faecalis) | MIC (Priestia megaterium) |
| --- | --- | --- | --- | --- | --- | --- |
| Cc1ccc(-c2nc3ccc(-c4nnc(-c5ccc([N+](=O)[O-])cc5)o4)cn3c2Nc2ccccc2)cc1 | 13.4 µg/mL (≈ 27.5 µM) | 12.6 µg/mL (≈ 25.7 µM) | 10.2 µg/mL (≈ 20.8 µM) | 9.85 µg/mL (≈ 20.2 µM) | 11.4 µg/mL (≈ 23.3 µM) | 15.5 µg/mL (≈ 31.7 µM) |
| Fc1ccc2nc(-c3ccc4nc(-c5ccc(Br)cc5)c(Nc5ccccc5)n4c3)[nH]c2c1 | 2.15 µg/mL (≈ 4.31 µM) | 3.44 µg/mL (≈ 6.9 µM) | 2.05 µg/mL (≈ 4.11 µM) | 1.51 µg/mL (≈ 3.03 µM) | 5.23 µg/mL (≈ 10.5 µM) | 10.2 µg/mL (≈ 20.6 µM) |
| Cc1ccc2nc(-c3ccc4nc(-c5ccc(Br)cc5)c(Nc5ccccc5)n4c3)[nH]c2c1 | 10.3 µg/mL (≈ 20.9 µM) | 13.4 µg/mL (≈ 27 µM) | 11.8 µg/mL (≈ 23.8 µM) | 9.51 µg/mL (≈ 19.2 µM) | 13.6 µg/mL (≈ 27.6 µM) | 18.6 µg/mL (≈ 37.6 µM) |
| Cc1ccc(-c2nnc(-c3ccc4nc(-c5ccc(Br)cc5)c(Nc5ccccc5)n4c3)o2)cc1 | 12.4 µg/mL (≈ 23.7 µM) | 10.2 µg/mL (≈ 19.5 µM) | 11.3 µg/mL (≈ 21.6 µM) | 12.3 µg/mL (≈ 23.5 µM) | 11.8 µg/mL (≈ 22.6 µM) | 16.6 µg/mL (≈ 31.7 µM) |
| Fc1ccc(-c2cnc(-c3cnc4nc(-c5ccc(Br)cc5)c(Nc5ccccc5)n4c3)[nH]2)cc1 | 1.15 µg/mL (≈ 2.19 µM) | 2.34 µg/mL (≈ 4.45 µM) | 1.11 µg/mL (≈ 2.11 µM) | 0.63 µg/mL (≈ 1.2 µM) | 4.21 µg/mL (≈ 8.01 µM) | 9.17 µg/mL (≈ 17.5 µM) |
| Clc1ccc2nc(-c3cnc4nc(-c5ccc(Br)cc5)c(Nc5ccccc5)n4c3)[nH]c2c1 | 2.78 µg/mL (≈ 5.39 µM) | 2.55 µg/mL (≈ 4.94 µM) | 2.75 µg/mL (≈ 5.33 µM) | 1.84 µg/mL (≈ 3.57 µM) | 5.87 µg/mL (≈ 11.4 µM) | 13.7 µg/mL (≈ 26.6 µM) |
| Brc1ccc(-c2nc3ccc(-c4ncc(-c5ccc(Oc6ccccc6)cc5)[nH]4)cn3c2Nc2ccccc2)cc1 | 33.3 µg/mL (≈ 55.6 µM) | 44.3 µg/mL (≈ 74 µM) | 53.4 µg/mL (≈ 89.2 µM) | 58.4 µg/mL (≈ 97.5 µM) | 39.6 µg/mL (≈ 66.2 µM) | 53.2 µg/mL (≈ 88.8 µM) |
| O=[N+]([O-])c1ccc2nc(-c3cnc4nc(-c5ccc(Br)cc5)c(Nc5ccccc5)n4c3)[nH]c2c1 | 11.7 µg/mL (≈ 22.2 µM) | 12.2 µg/mL (≈ 23.2 µM) | 10.6 µg/mL (≈ 20.2 µM) | 9.32 µg/mL (≈ 17.7 µM) | 11.4 µg/mL (≈ 21.8 µM) | 15.4 µg/mL (≈ 29.3 µM) |
| Fc1ccc(-c2cnc(-c3ccc4nc(-c5ccc(Br)cc5)c(Nc5ccccc5)n4c3)[nH]2)cc1 | 1.33 µg/mL (≈ 2.54 µM) | 2.12 µg/mL (≈ 4.04 µM) | 1.55 µg/mL (≈ 2.96 µM) | 0.72 µg/mL (≈ 1.37 µM) | 3.17 µg/mL (≈ 6.05 µM) | 8.34 µg/mL (≈ 15.9 µM) |
| CN[C@H](CC(C)C)C(=O)N[C@H]1C(=O)N[C@@H](CC(N)=O)C(=O)N[C@H]2C(=O)N[C@H]3C(=O)N[C@H](C(=O)N[C@H](C(=O)O)c4cc(O)cc(O)c4-c4cc3ccc4O)[C@H](O)c3ccc(c(Cl)c3)Oc3cc2cc(c3O[C@@H]2O[C@H](CO)[C@@H](O)[C@H](O)[C@H]2O[C@H]2C[C@](C)(N)[C@H](O)[C@H](C)O2)Oc2ccc(cc2Cl)[C@H]1O [VANCOMYCIN] | 6.65 µg/mL (≈ 4.59 µM) | 23.5 µg/mL (≈ 16.2 µM) | 0.52 µg/mL (≈ 0.359 µM) | 2.75 µg/mL (≈ 1.9 µM) | 4.21 µg/mL (≈ 2.9 µM) | 6.37 µg/mL (≈ 4.4 µM) |
| Cc1ccc(-c2nc3ncc(-c4nc5ccc(F)cc5[nH]4)cn3c2Nc2ccccc2)cc1 | 3.44 µg/mL (≈ 7.92 µM) | 4.72 µg/mL (≈ 10.9 µM) | 6.18 µg/mL (≈ 14.2 µM) | 6.32 µg/mL (≈ 14.5 µM) | 5.76 µg/mL (≈ 13.3 µM) | 17.2 µg/mL (≈ 39.5 µM) |
| Fc1ccc2nc(-c3cnc4nc(-c5ccc(Br)cc5)c(Nc5ccccc5)n4c3)[nH]c2c1 | 2.29 µg/mL (≈ 4.59 µM) | 2.85 µg/mL (≈ 5.71 µM) | 2.25 µg/mL (≈ 4.51 µM) | 1.23 µg/mL (≈ 2.46 µM) | 6.64 µg/mL (≈ 13.3 µM) | 11.7 µg/mL (≈ 23.5 µM) |
| Brc1ccc(-c2nc3ccc(-c4nc5ccc(Oc6ccccc6)cc5[nH]4)cn3c2Nc2ccccc2)cc1 | 31.8 µg/mL (≈ 55.6 µM) | 41.1 µg/mL (≈ 71.8 µM) | 58.5 µg/mL (≈ 102 µM) | 56.2 µg/mL (≈ 98.1 µM) | 44.7 µg/mL (≈ 78.1 µM) | 58.7 µg/mL (≈ 102 µM) |
| Fc1ccc2nc(-c3cnc4nc(-c5ccc(Oc6ccccc6)cc5)c(Nc5ccccc5)n4c3)[nH]c2c1 | 10.5 µg/mL (≈ 20.5 µM) | 7.38 µg/mL (≈ 14.4 µM) | 6.12 µg/mL (≈ 11.9 µM) | 9.43 µg/mL (≈ 18.4 µM) | 10.4 µg/mL (≈ 20.3 µM) | 19.8 µg/mL (≈ 38.6 µM) |
| Cc1ccc(-c2nnc(-c3cnc4nc(-c5ccc(Br)cc5)c(Nc5ccccc5)n4c3)o2)cc1 | 8.56 µg/mL (≈ 16.4 µM) | 7.64 µg/mL (≈ 14.6 µM) | 6.43 µg/mL (≈ 12.3 µM) | 5.31 µg/mL (≈ 10.1 µM) | 8.71 µg/mL (≈ 16.6 µM) | 13.6 µg/mL (≈ 26 µM) |
| Cc1ccc(-c2nc3ccc(-c4nc5ccc(Oc6ccccc6)cc5[nH]4)cn3c2Nc2ccccc2)cc1 | 34.8 µg/mL (≈ 68.5 µM) | 45.4 µg/mL (≈ 89.5 µM) | 57.3 µg/mL (≈ 113 µM) | 54.9 µg/mL (≈ 108 µM) | 46.5 µg/mL (≈ 91.6 µM) | 65.5 µg/mL (≈ 129 µM) |
| O=[N+]([O-])c1ccc2nc(-c3ccc4nc(-c5ccc(Br)cc5)c(Nc5ccccc5)n4c3)[nH]c2c1 | 11.3 µg/mL (≈ 21.5 µM) | 14.5 µg/mL (≈ 27.6 µM) | 12.8 µg/mL (≈ 24.5 µM) | 10.3 µg/mL (≈ 19.6 µM) | 13.4 µg/mL (≈ 25.4 µM) | 17.5 µg/mL (≈ 33.4 µM) |
| Fc1ccc(-c2nnc(-c3ccc4nc(-c5ccc(Br)cc5)c(Nc5ccccc5)n4c3)o2)cc1 | 1.11 µg/mL (≈ 2.11 µM) | 2.43 µg/mL (≈ 4.62 µM) | 0.85 µg/mL (≈ 1.61 µM) | 0.51 µg/mL (≈ 0.969 µM) | 1.57 µg/mL (≈ 2.98 µM) | 4.97 µg/mL (≈ 9.44 µM) |
| Cc1ccc(-c2cnc(-c3cnc4nc(-c5ccc(Br)cc5)c(Nc5ccccc5)n4c3)[nH]2)cc1 | 8.11 µg/mL (≈ 15.6 µM) | 11.4 µg/mL (≈ 22 µM) | 10.8 µg/mL (≈ 20.8 µM) | 9.49 µg/mL (≈ 18.2 µM) | 11.7 µg/mL (≈ 22.4 µM) | 15.6 µg/mL (≈ 29.8 µM) |
| C=CC1=C(C(=O)O)N2C(=O)[C@@H](NC(=O)/C(=N\OCC(=O)O)c3csc(N)n3)[C@H]2SC1 [CEFIXIME] | 2.34 µg/mL (≈ 5.16 µM) | 17.2 µg/mL (≈ 38 µM) | 28.2 µg/mL (≈ 62.1 µM) | 33.9 µg/mL (≈ 74.7 µM) | 27.9 µg/mL (≈ 61.6 µM) | 128 µg/mL (≈ 282 µM) |
| Fc1ccc(-c2nnc(-c3ccc4nc(-c5ccc(Oc6ccccc6)cc5)c(Nc5ccccc5)n4c3)o2)cc1 | 11.7 µg/mL (≈ 21.7 µM) | 9.64 µg/mL (≈ 17.9 µM) | 8.42 µg/mL (≈ 15.6 µM) | 11.1 µg/mL (≈ 20.6 µM) | 12.6 µg/mL (≈ 23.3 µM) | 17.4 µg/mL (≈ 32.3 µM) |
| Fc1ccc(-c2nnc(-c3cnc4nc(-c5ccc(Br)cc5)c(Nc5ccccc5)n4c3)o2)cc1 | 1.33 µg/mL (≈ 2.52 µM) | 1.87 µg/mL (≈ 3.55 µM) | 0.94 µg/mL (≈ 1.78 µM) | 0.64 µg/mL (≈ 1.21 µM) | 1.92 µg/mL (≈ 3.64 µM) | 5.45 µg/mL (≈ 10.3 µM) |
| Clc1ccc(-c2cnc(-c3ccc4nc(-c5ccc(Br)cc5)c(Nc5ccccc5)n4c3)[nH]2)cc1 | 1.42 µg/mL (≈ 2.63 µM) | 2.52 µg/mL (≈ 4.66 µM) | 1.17 µg/mL (≈ 2.16 µM) | 0.93 µg/mL (≈ 1.72 µM) | 2.96 µg/mL (≈ 5.47 µM) | 9.13 µg/mL (≈ 16.9 µM) |
| CC1(C)S[C@@H]2[C@H](NC(=O)[C@H](N)c3ccc(O)cc3)C(=O)N2[C@H]1C(=O)O [AMOXICILLIN] | 16.4 µg/mL (≈ 45 µM) | 14.5 µg/mL (≈ 39.8 µM) | 3.65 µg/mL (≈ 9.99 µM) | 13.3 µg/mL (≈ 36.5 µM) | 1.22 µg/mL (≈ 3.34 µM) | 2.75 µg/mL (≈ 7.53 µM) |
| Cc1ccc(-c2nc3ccc(-c4nc5ccc(Br)cc5[nH]4)cn3c2Nc2ccccc2)cc1 | 3.18 µg/mL (≈ 6.43 µM) | 5.22 µg/mL (≈ 10.6 µM) | 7.15 µg/mL (≈ 14.5 µM) | 5.11 µg/mL (≈ 10.3 µM) | 6.28 µg/mL (≈ 12.7 µM) | 14 µg/mL (≈ 28.2 µM) |
| Cc1ccc(-c2nc3ncc(-c4nnc(-c5ccc(F)cc5)o4)cn3c2Nc2ccccc2)cc1 | 2.78 µg/mL (≈ 6.01 µM) | 3.65 µg/mL (≈ 7.89 µM) | 5.29 µg/mL (≈ 11.4 µM) | 5.47 µg/mL (≈ 11.8 µM) | 4.58 µg/mL (≈ 9.9 µM) | 15.3 µg/mL (≈ 33.1 µM) |
| Clc1ccc(-c2cnc(-c3cnc4nc(-c5ccc(Br)cc5)c(Nc5ccccc5)n4c3)[nH]2)cc1 | 3.11 µg/mL (≈ 5.74 µM) | 1.82 µg/mL (≈ 3.36 µM) | 1.89 µg/mL (≈ 3.49 µM) | 1.76 µg/mL (≈ 3.25 µM) | 4.28 µg/mL (≈ 7.9 µM) | 11.6 µg/mL (≈ 21.5 µM) |
| Clc1ccc(-c2nnc(-c3cnc4nc(-c5ccc(Br)cc5)c(Nc5ccccc5)n4c3)o2)cc1 | 2.34 µg/mL (≈ 4.3 µM) | 1.56 µg/mL (≈ 2.87 µM) | 3.16 µg/mL (≈ 5.81 µM) | 2.45 µg/mL (≈ 4.51 µM) | 5.37 µg/mL (≈ 9.87 µM) | 8.45 µg/mL (≈ 15.5 µM) |
| O=[N+]([O-])c1ccc(-c2nnc(-c3cnc4nc(-c5ccc(Br)cc5)c(Nc5ccccc5)n4c3)o2)cc1 | 3.12 µg/mL (≈ 5.63 µM) | 4.45 µg/mL (≈ 8.03 µM) | 2.23 µg/mL (≈ 4.02 µM) | 3.35 µg/mL (≈ 6.04 µM) | 6.18 µg/mL (≈ 11.1 µM) | 11.2 µg/mL (≈ 20.2 µM) |

— ChEMBL document CHEMBL1629491, “Post Groebke-Blackburn multicomponent protocol: synthesis of new polyfunctional imidazo[1,2-a]pyridine and imidazo[1,2-a]pyrimidine derivatives as potential antimicrobial agents” (2010)
